Here are results for 8 molecules from ChEMBL document CHEMBL3797186, “Single Residue Substitutions That Confer Voltage-Gated Sodium Ion Channel Subtype Selectivity in the NaV1.7 Inhibitory Peptide GpTx-1” (J Med Chem, 2016).

This assay has as its target Sodium channel protein type 5 subunit alpha (Homo sapiens, UniProt Q14524). The experiment in a line: Inhibition of human Nav1.5 expressed in HEK293 cells assessed as inward peak current by ion-works quattro patch clamp electrophysiology method. It counts as cell-based. In outline: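 Stable HEK293 line expressing human NaV1.5, recorded by population patch clamp on the IonWorks Quattro.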

Broadly, the IC50 is the concentration needed to halve the response being measured.

Positions of bridges follow the written chain, without caps; N, C: chain ends. Residues, ends and D or L forms follow the SMILES beside them.

Sequence of Sodium channel protein type 5 subunit alpha (Q14524 whole entry): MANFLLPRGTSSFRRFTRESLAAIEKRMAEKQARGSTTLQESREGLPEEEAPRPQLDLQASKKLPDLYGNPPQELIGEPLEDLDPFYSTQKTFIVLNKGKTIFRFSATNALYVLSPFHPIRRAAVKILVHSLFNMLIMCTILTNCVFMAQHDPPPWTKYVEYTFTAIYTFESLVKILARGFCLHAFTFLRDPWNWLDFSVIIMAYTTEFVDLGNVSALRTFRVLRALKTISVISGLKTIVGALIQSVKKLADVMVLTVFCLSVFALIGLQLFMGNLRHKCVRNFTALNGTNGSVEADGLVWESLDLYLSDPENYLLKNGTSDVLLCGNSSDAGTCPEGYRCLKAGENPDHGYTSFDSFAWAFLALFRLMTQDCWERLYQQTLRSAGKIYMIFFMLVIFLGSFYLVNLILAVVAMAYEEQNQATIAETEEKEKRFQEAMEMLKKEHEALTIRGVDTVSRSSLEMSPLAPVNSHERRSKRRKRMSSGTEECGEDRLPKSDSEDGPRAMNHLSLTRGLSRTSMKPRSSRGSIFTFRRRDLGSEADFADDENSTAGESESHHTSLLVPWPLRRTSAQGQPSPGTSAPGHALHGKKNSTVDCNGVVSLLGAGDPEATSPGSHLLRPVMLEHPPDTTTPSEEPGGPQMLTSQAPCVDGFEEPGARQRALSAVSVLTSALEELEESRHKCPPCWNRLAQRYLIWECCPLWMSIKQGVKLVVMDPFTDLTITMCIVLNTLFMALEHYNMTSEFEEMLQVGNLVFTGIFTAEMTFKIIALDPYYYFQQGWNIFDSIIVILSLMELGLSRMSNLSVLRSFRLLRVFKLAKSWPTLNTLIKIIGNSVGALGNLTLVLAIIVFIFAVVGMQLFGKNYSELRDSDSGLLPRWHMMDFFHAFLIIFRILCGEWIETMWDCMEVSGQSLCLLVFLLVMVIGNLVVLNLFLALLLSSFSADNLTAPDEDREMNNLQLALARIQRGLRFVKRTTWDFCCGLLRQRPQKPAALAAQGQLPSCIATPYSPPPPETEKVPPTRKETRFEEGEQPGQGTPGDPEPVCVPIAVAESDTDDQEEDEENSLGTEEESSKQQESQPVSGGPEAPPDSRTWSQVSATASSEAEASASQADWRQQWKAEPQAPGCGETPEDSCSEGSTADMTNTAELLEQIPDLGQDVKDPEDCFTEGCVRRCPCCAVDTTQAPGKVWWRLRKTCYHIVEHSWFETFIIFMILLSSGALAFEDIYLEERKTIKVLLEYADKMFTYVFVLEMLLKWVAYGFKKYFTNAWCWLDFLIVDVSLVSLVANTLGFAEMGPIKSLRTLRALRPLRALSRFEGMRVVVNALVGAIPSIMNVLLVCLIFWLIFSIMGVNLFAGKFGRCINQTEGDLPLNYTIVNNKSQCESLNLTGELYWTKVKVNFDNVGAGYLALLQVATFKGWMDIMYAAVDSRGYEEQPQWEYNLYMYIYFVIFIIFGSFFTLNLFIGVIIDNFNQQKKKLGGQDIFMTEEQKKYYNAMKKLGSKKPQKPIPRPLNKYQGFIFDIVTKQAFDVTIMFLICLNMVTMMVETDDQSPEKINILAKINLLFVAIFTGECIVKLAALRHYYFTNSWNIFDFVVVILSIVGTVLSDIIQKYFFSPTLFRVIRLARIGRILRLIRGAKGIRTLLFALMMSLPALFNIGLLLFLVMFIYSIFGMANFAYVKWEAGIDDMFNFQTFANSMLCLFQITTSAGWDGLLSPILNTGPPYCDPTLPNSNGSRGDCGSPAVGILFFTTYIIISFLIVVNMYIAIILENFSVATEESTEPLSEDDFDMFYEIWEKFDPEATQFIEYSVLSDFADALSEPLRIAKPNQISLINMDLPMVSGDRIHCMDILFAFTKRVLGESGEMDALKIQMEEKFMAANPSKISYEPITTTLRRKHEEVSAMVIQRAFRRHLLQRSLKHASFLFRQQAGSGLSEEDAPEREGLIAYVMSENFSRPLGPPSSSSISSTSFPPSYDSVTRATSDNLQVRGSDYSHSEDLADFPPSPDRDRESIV

Regarding `CC[C@H](C)[C@@H]1NC(=O)[C@@H]2CSSC[C@@H]3NC(=O)[C@H](C(C)C)NC(=O)[C@H](CC(C)C)NC(=O)[C@H](CC(N)=O)NC(=O)[C@@H]4CCCN4C(=O)[C@H](CCCNC(=N)N)NC(=O)[C@H](CSSC[C@H](NC(=O)[C@@H](N)CC(=O)O)C(=O)N[C@@H](CC(C)C)C(=O)NCC(=O)N[C@@H](Cc4ccccc4)C(=O)N[C@@H](CCSC)C(=O)N[C@@H](CCCNC(=N)N)C(=O)N[C@@H](CCC(=O)O)C(=O)N2)NC(=O)[C@H](CSSC[C@@H](C(=O)N[C@@H](CCCCN)C(=O)N[C@@H](Cc2ccc(O)cc2)C(=O)N[C@H](C(=O)N[C@@H](Cc2ccccc2)C(N)=O)C(C)C)NC(=O)[C@H](Cc2c[nH]c4ccccc24)NC(=O)[C@H](CCCCN)NC(=O)[C@H](Cc2cnc[nH]2)NC(=O)[C@H]([C@@H](C)O)NC(=O)[C@H](CCCNC(=N)N)NC(=O)[C@H](CO)NC3=O)NC(=O)[C@H](CCCCN)NC(=O)[C@H](CC(=O)O)NC(=O)[C@H](CC(N)=O)NC(=O)[C@H](CC(=O)O)NC(=O)[C@@H]2CCCN2C1=O` (H-DCLGFMRECIPDNDKCCRPNLVCSRTHKWCKYVF-NH2; disulfide 2-17, 9-23, 16-30), the half-inhibitory concentration (IC50) was above 5 µM.
Under `CC[C@H](C)[C@@H]1NC(=O)[C@@H]2CSSC[C@@H]3NC(=O)[C@H](C(C)C)NC(=O)[C@H](CC(C)C)NC(=O)[C@H](CC(N)=O)NC(=O)[C@@H]4CCCN4C(=O)[C@H](CCCNC(=N)N)NC(=O)[C@H](CSSC[C@H](NC(=O)[C@@H](N)CCC(=O)O)C(=O)N[C@@H](CC(C)C)C(=O)NCC(=O)N[C@@H](Cc4ccccc4)C(=O)N[C@@H](CCSC)C(=O)N[C@@H](CCCNC(=N)N)C(=O)N[C@@H](CCCCN)C(=O)N2)NC(=O)[C@H](CSSC[C@@H](C(=O)N[C@@H](CCCCN)C(=O)N[C@@H](Cc2ccc(O)cc2)C(=O)N[C@H](C(=O)N[C@@H](Cc2ccccc2)C(N)=O)C(C)C)NC(=O)[C@H](Cc2c[nH]c4ccccc24)NC(=O)[C@H](CCCCN)NC(=O)[C@H](Cc2cnc[nH]2)NC(=O)[C@H]([C@@H](C)O)NC(=O)[C@H](CCCNC(=N)N)NC(=O)[C@H](CO)NC3=O)NC(=O)[C@H](CCCCN)NC(=O)[C@H](CC(=O)O)NC(=O)[C@H](CC(N)=O)NC(=O)[C@H](CC(=O)O)NC(=O)[C@@H]2CCCN2C1=O` (H-ECLGFMRKCIPDNDKCCRPNLVCSRTHKWCKYVF-NH2; disulfide 2-17, 9-23, 16-30) stands above 5 µM; under `CC[C@H](C)[C@@H]1NC(=O)[C@@H]2CSSC[C@@H]3NC(=O)[C@H](C(C)C)NC(=O)[C@H](CC(C)C)NC(=O)[C@H](CC(N)=O)NC(=O)[C@@H]4CCCN4C(=O)[C@H](CCCNC(=N)N)NC(=O)[C@H](CSSC[C@H](NC(=O)[C@H](CC(=O)O)NC(=O)[C@@H](N)CCCNC(=N)N)C(=O)N[C@@H](CC(C)C)C(=O)NCC(=O)N[C@@H](Cc4ccccc4)C(=O)N[C@@H](CCSC)C(=O)N[C@@H](CCCNC(=N)N)C(=O)N[C@@H](CCCCN)C(=O)N2)NC(=O)[C@H](CSSC[C@@H](C(=O)N[C@@H](CCCCN)C(=O)N[C@@H](Cc2ccc(O)cc2)C(=O)N[C@H](C(=O)N[C@@H](Cc2ccccc2)C(N)=O)C(C)C)NC(=O)[C@H](Cc2c[nH]c4ccccc24)NC(=O)[C@H](CCCCN)NC(=O)[C@H](Cc2cnc[nH]2)NC(=O)[C@H]([C@@H](C)O)NC(=O)[C@H](CCCNC(=N)N)NC(=O)[C@H](CO)NC3=O)NC(=O)[C@H](CCCCN)NC(=O)[C@H](CC(=O)O)NC(=O)[C@H](CC(N)=O)NC(=O)[C@H](CC(=O)O)NC(=O)[C@@H]2CCCN2C1=O`, above 5 µM.
Consider `CSCC[C@@H]1NC(=O)[C@H](Cc2ccccc2)NC(=O)CNC(=O)[C@H](CC(C)C)NC(=O)[C@@H](NC(=O)[C@@H](N)CC(=O)O)CSSC[C@@H]2NC(=O)[C@@H]3CSSC[C@@H](C(=O)N[C@@H](CCCCN)C(=O)N[C@@H](Cc4ccc(O)cc4)C(=O)N[C@H](C(=O)N[C@@H](Cc4ccccc4)C(N)=O)C(C)C)NC(=O)[C@H](Cc4c[nH]c5ccccc45)NC(=O)[C@H](CCCCN)NC(=O)[C@H](Cc4cnc[nH]4)NC(=O)[C@H]([C@@H](C)O)NC(=O)[C@H](CCCNC(=N)N)NC(=O)[C@H](CO)NC(=O)[C@H](CSSC[C@H](NC(=O)[C@H](CCCCN)NC(=O)[C@H](CCCNC(=N)N)NC1=O)C(=O)N[C@@H](Cc1ccccn1)C(=O)N1CCC[C@H]1C(=O)N[C@@H](CC(=O)O)C(=O)N[C@@H](CC(N)=O)C(=O)N[C@@H](CC(=O)O)C(=O)N[C@@H](CCCCN)C(=O)N3)NC(=O)[C@H](C(C)C)NC(=O)[C@H](CC(C)C)NC(=O)[C@H](CC(N)=O)NC(=O)[C@@H]1CCCN1C(=O)[C@H](CCCNC(=N)N)NC2=O`, for which the IC50 was above 5 µM.
Under `CC[C@H](C)[C@@H]1NC(=O)[C@@H]2CSSC[C@@H]3NC(=O)[C@H](C(C)C)NC(=O)[C@H](CC(C)C)NC(=O)[C@H](CC(N)=O)NC(=O)[C@@H]4CCCN4C(=O)[C@H](CCCNC(=N)N)NC(=O)[C@H](CSSC[C@H](NC(=O)[C@@H](N)CC(=O)O)C(=O)N[C@@H](CC(C)C)C(=O)NCC(=O)N[C@@H](Cc4ccccc4)C(=O)N[C@@H](CCSC)C(=O)N[C@@H](CCCNC(=N)N)C(=O)N[C@@H](CCCCN)C(=O)N2)NC(=O)[C@H](CSSC[C@@H](C(=O)N[C@@H](CCCCN)C(=O)N[C@@H](Cc2ccc(O)cc2)C(=O)N[C@H](C(=O)N[C@@H](Cc2ccccc2)C(N)=O)C(C)C)NC(=O)[C@H](Cc2c[nH]c4ccccc24)NC(=O)[C@H](CCC(=O)O)NC(=O)[C@H](Cc2cnc[nH]2)NC(=O)[C@H]([C@@H](C)O)NC(=O)[C@H](CCCNC(=N)N)NC(=O)[C@H](CO)NC3=O)NC(=O)[C@H](CCCCN)NC(=O)[C@H](CC(=O)O)NC(=O)[C@H](CC(N)=O)NC(=O)[C@H](CC(=O)O)NC(=O)[C@@H]2CCCN2C1=O` (H-DCLGFMRKCIPDNDKCCRPNLVCSRTHEWCKYVF-NH2; disulfide 2-17, 9-23, 16-30) stands above 5 µM; under `CC[C@H](C)[C@@H]1NC(=O)[C@@H]2CSSC[C@@H]3NC(=O)[C@H](C(C)C)NC(=O)[C@H](CC(C)C)NC(=O)[C@H](CC(N)=O)NC(=O)[C@@H]4CCCN4C(=O)[C@H](CCCNC(=N)N)NC(=O)[C@H](CSSC[C@H](NC(=O)[C@@H](N)CC(=O)O)C(=O)N[C@@H](CC(C)C)C(=O)NCC(=O)N[C@@H](CCCNC(=N)N)C(=O)N[C@@H](CCSC)C(=O)N[C@@H](CCCNC(=N)N)C(=O)N[C@@H](CCCCN)C(=O)N2)NC(=O)[C@H](CSSC[C@@H](C(=O)N[C@@H](CCCCN)C(=O)N[C@@H](Cc2ccc(O)cc2)C(=O)N[C@H](C(=O)N[C@@H](Cc2ccccc2)C(N)=O)C(C)C)NC(=O)[C@H](Cc2c[nH]c4ccccc24)NC(=O)[C@H](CCCCN)NC(=O)[C@H](Cc2cnc[nH]2)NC(=O)[C@H]([C@@H](C)O)NC(=O)[C@H](CCCNC(=N)N)NC(=O)[C@H](CO)NC3=O)NC(=O)[C@H](CCCCN)NC(=O)[C@H](CC(=O)O)NC(=O)[C@H](CC(N)=O)NC(=O)[C@H](CC(=O)O)NC(=O)[C@@H]2CCCN2C1=O` (H-DCLGRMRKCIPDNDKCCRPNLVCSRTHKWCKYVF-NH2; disulfide 2-17, 9-23, 16-30), above 5 µM.
`CC[C@H](C)[C@@H]1NC(=O)[C@@H]2CSSC[C@@H]3NC(=O)[C@H](C(C)C)NC(=O)[C@H](CC(C)C)NC(=O)[C@H](CC(N)=O)NC(=O)[C@@H]4CCCN4C(=O)[C@H](CCCNC(=N)N)NC(=O)[C@H](CSSC[C@H](NC(=O)[C@@H](N)CC(=O)O)C(=O)N[C@@H](CC(C)C)C(=O)NCC(=O)N[C@@H](Cc4ccccc4)C(=O)N[C@@H](CCSC)C(=O)N[C@@H](CCCNC(=N)N)C(=O)N[C@@H](CCCCN)C(=O)N2)NC(=O)[C@H](CSSC[C@@H](C(=O)N[C@@H](CCCCN)C(=O)N[C@@H](Cc2ccc(O)cc2)C(=O)N[C@H](C(=O)N[C@@H](Cc2ccccc2)C(N)=O)C(C)C)NC(=O)[C@H](Cc2c[nH]c4ccccc24)NC(=O)[C@H](CCCCN)NC(=O)[C@H](Cc2cnc[nH]2)NC(=O)[C@H]([C@@H](C)O)NC(=O)[C@H](CCCNC(=N)N)NC(=O)[C@H](CO)NC3=O)NC(=O)[C@H](CCCCN)NC(=O)[C@H](CC(=O)O)NC(=O)[C@H](CC(N)=O)NC(=O)[C@H](CCCNC(=N)N)NC(=O)[C@@H]2CCCN2C1=O` (H-DCLGFMRKCIPRNDKCCRPNLVCSRTHKWCKYVF-NH2; disulfide 2-17, 9-23, 16-30): the IC50 is above 4.8 µM.
In the case of `CC[C@H](C)[C@@H]1NC(=O)[C@@H]2CSSC[C@@H]3NC(=O)[C@H](C(C)C)NC(=O)[C@H](CC(C)C)NC(=O)[C@H](CC(N)=O)NC(=O)[C@@H]4CCCN4C(=O)[C@H](CCCNC(=N)N)NC(=O)[C@H](CSSC[C@H](NC(=O)[C@@H](N)CC(=O)O)C(=O)N[C@@H](CC(C)C)C(=O)NCC(=O)N[C@@H](Cc4ccccc4)C(=O)N[C@@H](CCSC)C(=O)N[C@@H](CCCNC(=N)N)C(=O)N[C@@H](CCCCN)C(=O)N2)NC(=O)[C@H](CSSC[C@@H](C(=O)N[C@@H](CCCCN)C(=O)N[C@@H](CCCNC(=N)N)C(=O)N[C@H](C(=O)N[C@@H](Cc2ccccc2)C(N)=O)C(C)C)NC(=O)[C@H](Cc2c[nH]c4ccccc24)NC(=O)[C@H](CCCCN)NC(=O)[C@H](Cc2cnc[nH]2)NC(=O)[C@H]([C@@H](C)O)NC(=O)[C@H](CCCNC(=N)N)NC(=O)[C@H](CO)NC3=O)NC(=O)[C@H](CCCCN)NC(=O)[C@H](CC(=O)O)NC(=O)[C@H](CC(N)=O)NC(=O)[C@H](CC(=O)O)NC(=O)[C@@H]2CCCN2C1=O` (H-DCLGFMRKCIPDNDKCCRPNLVCSRTHKWCKRVF-NH2; disulfide 2-17, 9-23, 16-30), the IC50 is above 5 µM.
